Reference: ChEMBL document CHEMBL3813617, “An alternative route to the arylvinyltriazole nucleosides” (Bioorg Med Chem Lett, 2016)
Activity calls are given as the source filed them. No cut-off for these calls is given here.

Columns and labels:
[1] = Cytotoxicity against African green monkey Vero E6 cells up to 2 mM; type: cell-based; settings: chlorocebus sabaeus
Vero = experiment: Antiviral activity against Influenza A H5N1 virus (A/duck/Novosibirsk/56/05) infected in African green monkey Vero cells assessed as reduction of virus-induced cytopathic effect; type: functional, cell-based; settings: Influenza A virus (A/duck/Novosibirsk/56/2005(H5N1))
Human alphaherpesvirus 1 = experiment: Antiviral activity against Herpes simplex virus type 1 L2 infected in African green monkey Vero E6 cells assessed as reduction of virus-induced cytopathic effect; type: functional, organism-based; settings: Human alphaherpesvirus 1, L2, Vero
[2] = Cytotoxicity against African green monkey Vero E6 cells; type: cell-based; settings: chlorocebus sabaeus
How it was run: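 Cytotoxicity measured in Vero cells, […]; CC50 derived.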

Hepatitis C virus = experiment: Antiviral activity against Hepatitis C virus infected in African green monkey Vero cells assessed as reduction of virus-induced cytopathic effect; type: functional, organism-based, Hepacivirus hominis

SMILES	Activity [1]	Activity (Vero)	IC50 (Human alphaherpesvirus 1) [µM]	CC50 [2] [nM]	IC50 (Hepatitis C virus) [nM]
NC(=O)c1nc(/C=C\c2ccc(F)cc2)n([C@@H]2O[C@H](CO)[C@@H](O)[C@H]2O)n1	Non-toxic	inactive	–	–	–
NC(=O)c1nc(/C=C\c2cccc(F)c2)n([C@@H]2O[C@H](CO)[C@@H](O)[C@H]2O)n1	Non-toxic	inactive	–	–	–
NC(=O)c1nc(/C=C\c2ccc(C(F)(F)F)cc2)n([C@@H]2O[C@H](CO)[C@@H](O)[C@H]2O)n1	Non-toxic	inactive	–	–	–
NC(=O)c1nc(/C=C/c2ccccc2F)n([C@@H]2O[C@H](CO)[C@@H](O)[C@H]2O)n1 (mixture of isomers)	Non-toxic	inactive	–	–	–
NC(=O)c1ncn([C@@H]2O[C@H](CO)[C@@H](O)[C@H]2O)n1 [RIBAVIRIN]	–	–	10	300	–
NC(=O)c1nc(/C=C/c2ccc(C(F)(F)F)cc2)n([C@@H]2O[C@H](CO)[C@@H](O)[C@H]2O)n1	–	–	–	–	90
NC(=O)c1nc(/C=C/c2ccc(F)cc2)n([C@@H]2O[C@H](CO)[C@@H](O)[C@H]2O)n1	–	inactive	–	3400	–
NC(=O)c1nc(/C=C/c2cccc(F)c2)n([C@@H]2O[C@H](CO)[C@@H](O)[C@H]2O)n1	Non-toxic	inactive	6.9	–	–
